This passage reports ΔTm, Activity and inhibition results from ChEMBL document CHEMBL4350961, “Discovery of Pyrrolo[3,2- d]pyrimidin-4-one Derivatives as a New Class of Potent and Cell-Active Inhibitors of P300/CBP-Associated Factor Bromodomain” (J Med Chem, 2019).

Activity calls are given as the source filed them. No cut-off for these calls is given here.

In test [1] the target is Bromodomain adjacent to zinc finger domain protein 2B (Homo sapiens) (UniProt Q9UIF8). The test is described as follows: Binding affinity to human N-terminal His-tagged BAZ2B assessed as change in melting temperature at 10 uM by SYPRO orange dye-based fluorescence assay. In a few lines: (§1)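 Thermal shift with His-tagged human bromodomain at 2 μM final in 10 mM HEPES pH 7.5, 500 mM NaCl. Compound at 10 μM final with 0.1% DMSO; SYPRO Orange at 1:1000. Equilibrated 3 min at 25 °C, then heated from 25 to 95 °C at 1 °C/min. Melting temperature shift taken from fluorescence; at least duplicate.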

Test [2] concerns the target Transcription intermediary factor 1-alpha (Homo sapiens) (UniProt O15164). Nature of the test: Binding affinity to human N-terminal His-tagged TRIM24 assessed as change in melting temperature at 10 uM by SYPRO orange dye-based fluorescence assay. In a few lines: as §1
The target is the same in test [3]. Nature of the test: Binding affinity to human partial length TRIM24 (P790 to P977 residues) expressed in bacterial expression system at 1 uM by BROMOscan assay. An outline of the steps:
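BROMOscan bromodomain cross-screen run by an outside service, compound at 1 µM against 32 recombinant bromodomains. Binding given as percent of control.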

Test [4] concerns Tyrosine-protein kinase ABL1 (Homo sapiens), P00519 [M351T]. Nature of the test: Inhibition of recombinant human ABL M351T mutant (27 to end residues) at 10 uM using EAIYAAPFAKKK as substrate measured after 40 mins in presence of [gamma33P]ATP by scintillation counting method.
For test [5], the target named is NUAK family SNF1-like kinase 1 (Homo sapiens) (UniProt O60285). Nature of the test: Inhibition of recombinant human ARK5 (2 to end residues) at 10 uM using KKKVSRSGLYRSPSMPENLNRPR as substrate measured after 40 mins in presence of [gamma33P]ATP by scintillation counting method.
The species named for the next test is Mus musculus. The test is described as follows: Inhibition of full-length recombinant mouse BLK V421E mutant at 10 uM using poly(Glu, Tyr) 4:1 as substrate measured after 40 mins in presence of [gamma33P]ATP by scintillation counting method. An outline of the steps:
(§2)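 Kinase panel of 422 kinases screened by Eurofins KinaseProfiler at a single test-compound concentration of 10 µM.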

For test [6], the target named is Calcium/calmodulin-dependent protein kinase type II subunit beta (Homo sapiens) (UniProt Q13554). Nature of the test: Inhibition of recombinant full-length human CaMK2beta (1 to 315 residues) at 10 uM using calmodulin as substrate measured after 40 mins in presence of [gamma33P]ATP by scintillation counting method.
Test [7] has as its target Casein kinase I isoform epsilon (Homo sapiens) (UniProt P49674). The test is described as follows: Inhibition of human CK1epsilon at 10 uM using KRRRALS(p)VASLPGL as substrate measured after 120 mins in presence of [gamma33P]ATP by scintillation counting method. An outline of the steps:
as §2

Test [8] has as its target Serine/threonine-protein kinase 35 (Homo sapiens) (UniProt Q8TDR2). The test is described as follows: Inhibition of recombinant full length human CLIK1 at 10 uM using RSRSRSRSRSRSRSR as substrate measured after 40 mins in presence of [gamma33P]ATP by scintillation counting method.
Test [9] deals with Proto-oncogene tyrosine-protein kinase Src (Homo sapiens) (UniProt P12931). The test is described as follows: Inhibition of recombinant full-length human SRC at 10 uM using Cdc2 peptide as substrate measured after 40 mins in presence of [gamma33P]ATP by scintillation counting method.
For test [10], the target named is Fibroblast growth factor receptor 1 (Homo sapiens) (UniProt P11362). The test is described as follows: Inhibition of recombinant human FGFR1 (456 to 765 residues) at 10 uM using KKKSPGEYVNIEFG as substrate measured after 40 mins in presence of [gamma33P]ATP by scintillation counting method.
Test [11] concerns Macrophage colony-stimulating factor 1 receptor (Homo sapiens), P07333 [Y969C]. The test is described as follows: Inhibition of recombinant human FMS Y969C mutant (538 to end residues) at 10 uM using EEEEYEEEEEEYYIIEEEEEEYEEEEEEYYEEEEEEKKKK as substrate measured after 40 mins in presence of [gamma33P]ATP by scintillation counting method.
Test [12] addresses Mitogen-activated protein kinase 1 (Mus musculus) (UniProt P63085). Nature of the test: Inhibition of mouse MAPK2 at 10 uM.
The species entered for another test is Homo sapiens. Nature of the test: Inhibition of recombinant human MAPKAPK2 A399G mutant (46 to end residues) at 10 uM using KKLNRTLSVA as substrate measured after 40 mins in presence of [gamma33P]ATP by scintillation counting method.
In test [13] the target is Myosin light chain kinase 2, skeletal/cardiac muscle (Homo sapiens) (UniProt Q9H1R3). Nature of the test: Inhibition of recombinant full-length human MYLK2 at 10 uM using KKLNRTLSFAEPG as substrate measured after 40 mins in presence of [gamma33P]ATP by scintillation counting method.
Test [14] deals with NUAK family SNF1-like kinase 2 (Homo sapiens) (UniProt Q9H093). Nature of the test: Inhibition of recombinant full-length human NUAK2 at 10 uM using KKKVSRSGLYRSPSMPENLNRPR as substrate measured after 40 mins in presence of [gamma33P]ATP by scintillation counting method.
Test [15] has as its target Serine/threonine-protein kinase MARK2 (Homo sapiens) (UniProt Q7KZI7). The test is described as follows: Inhibition of recombinant full-length human PAR1Balpha at 10 uM using KKKVSRSGLYRSPSMPENLNRPR as substrate measured after 40 mins in presence of [gamma33P]ATP by scintillation counting method.
Test [16] has as its target Platelet-derived growth factor receptor alpha (Homo sapiens) (UniProt P16234). Nature of the test: Inhibition of recombinant human PDGFRalpha (550 to end residues) at 10 uM using poly(Glu, Tyr) 4:1 as substrate measured after 40 mins in presence of [gamma33P]ATP by scintillation counting method.
For test [17], the target named is cAMP-dependent protein kinase catalytic subunit PRKX (Homo sapiens) (UniProt P51817). Nature of the test: Inhibition of recombinant full-length human PrKX at 10 uM using RRRLSFAEPG as substrate measured after 40 mins in presence of [gamma33P]ATP by scintillation counting method.
Test [18] addresses Ribosomal protein S6 kinase alpha-3 (Homo sapiens) (UniProt P51812). The test is described as follows: Inhibition of human Rsk2 (2 to end residues) using KKKNRTLSVA as substrate measured after 40 mins in presence of [gamma33P]ATP by scintillation counting method. An outline of the steps: as §2
Test [19] has as its target Ribosomal protein S6 kinase alpha-6 (Homo sapiens) (UniProt Q9UK32). The test is described as follows: Inhibition of recombinant full-length human Rsk4 at 10 uM using LRRASLG as substrate measured after 40 mins in presence of [gamma33P]ATP by scintillation counting method.
The target of test [20] is PI3K p110 beta/p85 alpha (Homo sapiens) (UniProt P27986+P42338). Nature of the test: Inhibition of recombinant full-length human PI3K p110beta/p85alpha at 10 uM using phosphatidylinositol-4, 5-bisphosphate as substrate measured after 40 mins by fluorescence assay. It is filed as protein-complex assay.
Test [21] deals with PI3-kinase p110-alpha/p85-alpha (Homo sapiens), P27986+P42336 [H1047R]. Nature of the test: Inhibition of recombinant full-length human PI3K p110alpha/p85alpha H1047R mutant at 10 uM using phosphatidylinositol-4, 5-bisphosphate as substrate measured after 40 mins by fluorescence assay. Format: protein-complex assay.

Transcription intermediary factor 1-alpha (Homo sapiens), sequence (O15164 whole entry, the tested form may be a part): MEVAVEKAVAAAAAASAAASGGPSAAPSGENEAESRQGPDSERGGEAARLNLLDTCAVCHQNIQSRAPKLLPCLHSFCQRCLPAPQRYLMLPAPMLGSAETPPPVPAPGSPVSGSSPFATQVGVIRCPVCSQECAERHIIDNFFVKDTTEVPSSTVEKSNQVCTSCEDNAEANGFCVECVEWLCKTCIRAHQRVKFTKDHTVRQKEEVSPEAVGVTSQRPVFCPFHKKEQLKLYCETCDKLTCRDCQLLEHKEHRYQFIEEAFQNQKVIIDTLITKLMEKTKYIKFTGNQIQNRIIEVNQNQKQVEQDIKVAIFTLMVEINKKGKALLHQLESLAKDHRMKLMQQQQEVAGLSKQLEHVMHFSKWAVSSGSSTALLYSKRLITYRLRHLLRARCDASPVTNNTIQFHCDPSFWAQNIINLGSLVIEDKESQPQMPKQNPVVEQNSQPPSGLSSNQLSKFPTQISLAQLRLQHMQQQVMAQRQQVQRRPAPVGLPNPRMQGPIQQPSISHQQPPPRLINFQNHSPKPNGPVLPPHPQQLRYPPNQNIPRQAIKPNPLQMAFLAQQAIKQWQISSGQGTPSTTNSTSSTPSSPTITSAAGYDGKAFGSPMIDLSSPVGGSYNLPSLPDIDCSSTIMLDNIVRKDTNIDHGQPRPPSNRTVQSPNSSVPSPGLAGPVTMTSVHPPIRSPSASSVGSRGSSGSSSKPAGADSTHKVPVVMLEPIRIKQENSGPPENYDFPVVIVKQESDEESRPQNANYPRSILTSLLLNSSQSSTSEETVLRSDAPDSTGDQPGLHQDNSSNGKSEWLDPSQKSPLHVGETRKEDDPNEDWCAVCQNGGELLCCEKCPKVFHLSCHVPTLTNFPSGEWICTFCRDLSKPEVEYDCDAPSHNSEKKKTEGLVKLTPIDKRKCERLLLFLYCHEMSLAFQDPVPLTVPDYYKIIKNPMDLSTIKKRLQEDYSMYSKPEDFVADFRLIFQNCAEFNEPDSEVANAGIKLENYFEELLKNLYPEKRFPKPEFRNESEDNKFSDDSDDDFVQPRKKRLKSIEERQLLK
Serine/threonine-protein kinase MARK2 (Homo sapiens), sequence (Q7KZI7 whole entry): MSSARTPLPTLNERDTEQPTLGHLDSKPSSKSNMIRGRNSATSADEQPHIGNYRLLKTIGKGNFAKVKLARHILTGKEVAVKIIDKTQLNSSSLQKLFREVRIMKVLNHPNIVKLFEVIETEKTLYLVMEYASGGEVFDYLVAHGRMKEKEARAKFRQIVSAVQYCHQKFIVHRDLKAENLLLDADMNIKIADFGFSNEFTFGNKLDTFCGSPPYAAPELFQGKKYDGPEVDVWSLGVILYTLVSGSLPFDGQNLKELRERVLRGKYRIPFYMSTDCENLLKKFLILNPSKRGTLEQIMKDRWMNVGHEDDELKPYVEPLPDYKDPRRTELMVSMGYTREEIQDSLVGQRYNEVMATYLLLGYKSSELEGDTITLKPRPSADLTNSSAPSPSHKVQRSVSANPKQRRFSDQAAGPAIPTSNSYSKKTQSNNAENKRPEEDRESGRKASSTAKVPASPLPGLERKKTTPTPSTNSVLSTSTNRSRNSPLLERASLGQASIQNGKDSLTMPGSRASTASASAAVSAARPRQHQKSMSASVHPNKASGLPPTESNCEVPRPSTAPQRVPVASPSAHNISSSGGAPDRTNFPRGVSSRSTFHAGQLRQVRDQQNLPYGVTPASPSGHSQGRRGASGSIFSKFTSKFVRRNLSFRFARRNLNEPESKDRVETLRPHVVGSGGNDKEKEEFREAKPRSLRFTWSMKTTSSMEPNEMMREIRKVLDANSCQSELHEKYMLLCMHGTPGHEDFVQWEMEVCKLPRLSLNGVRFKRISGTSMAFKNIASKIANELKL
Myosin light chain kinase 2, skeletal/cardiac muscle (Homo sapiens), sequence (Q9H1R3 whole entry): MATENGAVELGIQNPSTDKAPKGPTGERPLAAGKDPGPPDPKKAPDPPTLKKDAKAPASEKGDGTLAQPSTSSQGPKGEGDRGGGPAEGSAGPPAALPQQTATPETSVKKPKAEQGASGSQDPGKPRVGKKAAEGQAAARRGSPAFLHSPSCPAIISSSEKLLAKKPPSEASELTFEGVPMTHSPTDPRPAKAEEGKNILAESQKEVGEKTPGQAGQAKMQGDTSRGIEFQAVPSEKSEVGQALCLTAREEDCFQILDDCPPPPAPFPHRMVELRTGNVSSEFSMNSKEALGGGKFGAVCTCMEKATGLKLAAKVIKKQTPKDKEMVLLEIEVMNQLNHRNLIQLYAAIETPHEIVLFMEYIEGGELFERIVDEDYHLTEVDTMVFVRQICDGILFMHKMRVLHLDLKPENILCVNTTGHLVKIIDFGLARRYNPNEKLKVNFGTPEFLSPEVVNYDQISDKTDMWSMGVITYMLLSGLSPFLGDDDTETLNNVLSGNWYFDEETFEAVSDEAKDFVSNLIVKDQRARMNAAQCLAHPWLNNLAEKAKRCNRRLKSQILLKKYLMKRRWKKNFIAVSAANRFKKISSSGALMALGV
NUAK family SNF1-like kinase 1 (Homo sapiens), sequence (O60285 whole entry): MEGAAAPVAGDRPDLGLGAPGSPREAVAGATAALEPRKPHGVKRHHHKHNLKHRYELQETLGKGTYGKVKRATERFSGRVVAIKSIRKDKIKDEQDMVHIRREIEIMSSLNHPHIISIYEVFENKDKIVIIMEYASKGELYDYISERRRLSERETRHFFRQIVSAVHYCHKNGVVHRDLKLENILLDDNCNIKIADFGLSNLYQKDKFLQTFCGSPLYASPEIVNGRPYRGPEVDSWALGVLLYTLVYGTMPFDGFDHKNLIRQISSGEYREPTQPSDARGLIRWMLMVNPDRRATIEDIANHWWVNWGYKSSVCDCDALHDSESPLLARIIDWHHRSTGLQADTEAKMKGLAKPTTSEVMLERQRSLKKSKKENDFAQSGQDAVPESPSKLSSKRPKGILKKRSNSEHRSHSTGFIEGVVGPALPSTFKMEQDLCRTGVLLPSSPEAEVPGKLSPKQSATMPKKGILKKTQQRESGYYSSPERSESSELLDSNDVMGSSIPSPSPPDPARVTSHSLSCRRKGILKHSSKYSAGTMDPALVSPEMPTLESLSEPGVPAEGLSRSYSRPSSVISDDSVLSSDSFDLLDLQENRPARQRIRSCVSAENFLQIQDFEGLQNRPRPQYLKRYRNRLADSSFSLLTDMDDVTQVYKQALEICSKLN
Serine/threonine-protein kinase 35 (Homo sapiens), sequence (Q8TDR2 whole entry): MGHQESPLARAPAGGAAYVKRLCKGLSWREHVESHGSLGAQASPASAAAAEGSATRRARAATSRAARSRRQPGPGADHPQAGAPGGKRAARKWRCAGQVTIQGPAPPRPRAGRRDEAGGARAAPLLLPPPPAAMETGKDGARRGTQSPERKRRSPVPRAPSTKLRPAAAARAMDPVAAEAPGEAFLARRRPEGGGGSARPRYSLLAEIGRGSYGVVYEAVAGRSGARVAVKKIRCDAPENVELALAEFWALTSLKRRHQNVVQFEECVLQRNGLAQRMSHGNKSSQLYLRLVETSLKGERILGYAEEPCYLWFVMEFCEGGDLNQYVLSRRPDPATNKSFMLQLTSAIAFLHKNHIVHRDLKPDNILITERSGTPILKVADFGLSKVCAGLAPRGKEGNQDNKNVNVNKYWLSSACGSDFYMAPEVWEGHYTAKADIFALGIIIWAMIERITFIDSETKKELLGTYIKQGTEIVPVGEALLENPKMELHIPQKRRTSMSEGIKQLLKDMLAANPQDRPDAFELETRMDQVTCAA
Proto-oncogene tyrosine-protein kinase Src (Homo sapiens), sequence (P12931 2-536 limits assumed): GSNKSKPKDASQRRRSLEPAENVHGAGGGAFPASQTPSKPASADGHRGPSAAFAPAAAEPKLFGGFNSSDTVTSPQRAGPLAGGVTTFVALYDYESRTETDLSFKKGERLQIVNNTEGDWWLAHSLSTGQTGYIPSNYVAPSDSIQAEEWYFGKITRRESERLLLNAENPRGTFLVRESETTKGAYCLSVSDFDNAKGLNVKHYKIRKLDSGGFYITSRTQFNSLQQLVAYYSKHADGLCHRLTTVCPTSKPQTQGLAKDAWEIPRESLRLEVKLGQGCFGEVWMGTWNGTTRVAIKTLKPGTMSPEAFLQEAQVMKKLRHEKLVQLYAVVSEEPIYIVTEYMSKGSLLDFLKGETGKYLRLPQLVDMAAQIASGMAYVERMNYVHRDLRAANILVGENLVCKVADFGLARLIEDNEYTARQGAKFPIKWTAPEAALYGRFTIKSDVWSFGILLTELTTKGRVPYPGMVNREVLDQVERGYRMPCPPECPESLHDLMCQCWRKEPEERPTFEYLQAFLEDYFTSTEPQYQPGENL
Mitogen-activated protein kinase 1 (Mus musculus), sequence (P63085 whole entry): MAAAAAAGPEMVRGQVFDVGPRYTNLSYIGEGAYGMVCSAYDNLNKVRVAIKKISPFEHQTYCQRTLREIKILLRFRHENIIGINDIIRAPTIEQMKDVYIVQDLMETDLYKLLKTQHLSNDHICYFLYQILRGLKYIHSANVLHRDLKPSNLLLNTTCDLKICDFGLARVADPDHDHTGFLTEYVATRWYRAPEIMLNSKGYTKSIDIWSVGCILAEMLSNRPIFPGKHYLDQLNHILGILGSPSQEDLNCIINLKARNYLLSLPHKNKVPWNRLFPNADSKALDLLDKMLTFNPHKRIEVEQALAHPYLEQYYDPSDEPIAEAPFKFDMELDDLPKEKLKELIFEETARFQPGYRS
cAMP-dependent protein kinase catalytic subunit PRKX (Homo sapiens), sequence (P51817 whole entry): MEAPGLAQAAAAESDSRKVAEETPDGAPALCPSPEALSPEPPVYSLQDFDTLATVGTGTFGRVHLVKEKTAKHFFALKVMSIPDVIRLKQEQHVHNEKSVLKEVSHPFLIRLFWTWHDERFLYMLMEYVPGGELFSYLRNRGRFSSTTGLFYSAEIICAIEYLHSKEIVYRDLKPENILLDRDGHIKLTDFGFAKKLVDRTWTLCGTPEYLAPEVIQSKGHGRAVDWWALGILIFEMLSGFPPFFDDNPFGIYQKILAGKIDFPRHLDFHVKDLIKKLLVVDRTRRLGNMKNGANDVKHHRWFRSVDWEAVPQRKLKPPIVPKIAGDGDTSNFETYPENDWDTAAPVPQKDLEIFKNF

Consider `CN1C[C@H](Nc2nc3cc[nH]c3c(=O)n2C)C[C@H](c2ccc3c(c2)OCCO3)C1`, for which the thermal shift (ΔTm) – broadly, the change in melting temperature against a reference sample – was 1.9 °C in test [1] and -0.3 °C in test [2]. The outcome in test [3] was inactive. Further, the inhibition result (in test [4]; in [5]; in the test filed under Mus musculus; in test [6]; in [7]; in test [8]) was “inactive” in each case. In addition, the inhibition entry (in [9]; in test [10]; in test [11]; in test [12]; in the test filed under Homo sapiens; in test [13]) was “inactive” in each case. Further, the inhibition result in test [14], in test [15], in [16], in [17], in test [18] and in test [19] was “inactive” in each case. Besides, the inhibition entry in [20] and in [21] was “inactive” throughout.
